Reference: ChEMBL document CHEMBL4689842, “EUbOPEN Chemogenomics Library wave 1” (2021)

System: HEK-293T
Assay: Multiplex assay against HEK293T;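 on Population Tubulin-Different-Phenotype (%): share of the cells with healthy nuclei that show this phenotype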
Type: toxicity, cell-based
Details: human
Summary of the method: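 Cells were classed with CellPathfinder machine-learning gating, first as Hoechst high-intensity objects or normal cells, then (normal cells) as healthy, pyknosed or fragmented nuclei, and finally (pyknosed cells) as mitotic or apoptotic. Staining of live cells at seeding used Hoechst33342, BioTracker Green Microtubule Cytoskeleton Dye, MitoTracker Red and Annexin V Alexa Fluor 680, with imaging on a CQ1 microscope at 37°C and 5% CO2 after compound addition. Tubulin, mitochondrial-mass and membrane-permeability phenotypes are per cents of healthy-nucleus cells.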

[1] = 12 h, 1 µM, compound concentration 1 uM, replicate 1
[2] = 12 h, 1 µM, compound concentration 1 uM, replicate 2
[3] = 12 h, 10 µM, compound concentration 10 uM, replicate 1
[4] = 12 h, 10 µM, compound concentration 10 uM, replicate 2
[5] = 24 h, 1 µM, compound concentration 1 uM, replicate 1
[6] = 24 h, 1 µM, compound concentration 1 uM, replicate 2
[7] = 24 h, 10 µM, compound concentration 10 uM, replicate 1
[8] = 24 h, 10 µM, compound concentration 10 uM, replicate 2
[9] = 48 h, 1 µM, compound concentration 1 uM, replicate 1
[10] = 48 h, 1 µM, compound concentration 1 uM, replicate 2
[11] = 48 h, 10 µM, compound concentration 10 uM, replicate 1
[12] = 48 h, 10 µM, compound concentration 10 uM, replicate 2

## CCCCN(CC)c1nc(C)nc2c1c(C)cn2-c1c(C)cc(C)cc1C.Cl
[1]
  Population Apoptotic (%): 49%
  Population Fragmented Nuclei (%): 15%
  Population Healthy Nuclei (%): 45%
  Population Hoechst High Intensity Objects (%): 16%
  Population Membrane Permeable-Phenotype (%): 5%
  Population Mitochondria Different-Phenotype (%): 79%
  Population Mitotic Cells (%): 50%
  Population Normal (%): 83%
  Population Pyknosed Nuclei (%): 39%
  Population Tubulin-Different-Phenotype (%): 32%
  Total Cell Count: 241
[2]
  Population Apoptotic (%): 11%
  Population Fragmented Nuclei (%): 5%
  Population Healthy Nuclei (%): 43%
  Population Hoechst High Intensity Objects (%): 1%
  Population Membrane Permeable-Phenotype (%): 6%
  Population Mitochondria Different-Phenotype (%): 11%
  Population Mitotic Cells (%): 88%
  Population Normal (%): 98%
  Population Pyknosed Nuclei (%): 51%
  Population Tubulin-Different-Phenotype (%): 17%
  Total Cell Count: 240
[3]
  Population Apoptotic (%): 59%
  Population Fragmented Nuclei (%): 13%
  Population Hoechst High Intensity Objects (%): 8%
  Population Membrane Permeable-Phenotype (%): 1%
  Population Mitochondria Different-Phenotype (%): 95%
  Population Mitotic Cells (%): 40%
  Population Normal (%): 91%
  Population Pyknosed Nuclei (%): 49%
  Population Tubulin-Different-Phenotype (%): 75%
  Total Cell Count: 236
[4]
  Population Apoptotic (%): 27%
  Population Fragmented Nuclei (%): 7%
  Population Healthy Nuclei (%): 37%
  Population Hoechst High Intensity Objects (%): 7%
  Population Membrane Permeable-Phenotype (%): 6%
  Population Mitochondria Different-Phenotype (%): 68%
  Population Mitotic Cells (%): 72%
  Population Normal (%): 92%
  Population Pyknosed Nuclei (%): 54%
  Population Tubulin-Different-Phenotype (%): 60%
  Total Cell Count: 211
[5]
  Population Apoptotic (%): 48%
  Population Fragmented Nuclei (%): 16%
  Population Healthy Nuclei (%): 41%
  Population Hoechst High Intensity Objects (%): 13%
  Population Membrane Permeable-Phenotype (%): 4%
  Population Mitochondria Different-Phenotype (%): 61%
  Population Mitotic Cells (%): 51%
  Population Normal (%): 86%
  Population Pyknosed Nuclei (%): 42%
  Population Tubulin-Different-Phenotype (%): 36%
  Total Cell Count: 247
[6]
  Population Apoptotic (%): 15%
  Population Fragmented Nuclei (%): 4%
  Population Healthy Nuclei (%): 61%
  Population Hoechst High Intensity Objects (%): 1%
  Population Membrane Permeable-Phenotype (%): 9%
  Population Mitochondria Different-Phenotype (%): 13%
  Population Mitotic Cells (%): 84%
  Population Normal (%): 98%
  Population Pyknosed Nuclei (%): 33%
  Population Tubulin-Different-Phenotype (%): 21%
  Total Cell Count: 308
[7]
  Population Apoptotic (%): 64%
  Population Fragmented Nuclei (%): 10%
  Population Hoechst High Intensity Objects (%): 9%
  Population Membrane Permeable-Phenotype (%): 1%
  Population Mitochondria Different-Phenotype (%): 95%
  Population Mitotic Cells (%): 35%
  Population Normal (%): 90%
  Population Pyknosed Nuclei (%): 37%
  Population Tubulin-Different-Phenotype (%): 89%
[8]
  Population Apoptotic (%): 29%
  Population Fragmented Nuclei (%): 4%
  Population Healthy Nuclei (%): 51%
  Population Hoechst High Intensity Objects (%): 6%
  Population Membrane Permeable-Phenotype (%): 4%
  Population Mitochondria Different-Phenotype (%): 73%
  Population Mitotic Cells (%): 70%
  Population Normal (%): 93%
  Population Pyknosed Nuclei (%): 44%
  Population Tubulin-Different-Phenotype (%): 81%
  Total Cell Count: 231
[9]
  Population Apoptotic (%): 43%
  Population Fragmented Nuclei (%): 20%
  Population Healthy Nuclei (%): 46%
  Population Hoechst High Intensity Objects (%): 12%
  Population Membrane Permeable-Phenotype (%): 2%
  Population Mitochondria Different-Phenotype (%): 26%
  Population Mitotic Cells (%): 56%
  Population Normal (%): 87%
  Population Pyknosed Nuclei (%): 32%
  Population Tubulin-Different-Phenotype (%): 22%
  Total Cell Count: 315
[10]
  Population Apoptotic (%): 15%
  Population Fragmented Nuclei (%): 7%
  Population Healthy Nuclei (%): 82%
  Population Hoechst High Intensity Objects (%): 3%
  Population Membrane Permeable-Phenotype (%): 4%
  Population Mitochondria Different-Phenotype (%): 8%
  Population Mitotic Cells (%): 84%
  Population Normal (%): 96%
  Population Pyknosed Nuclei (%): 10%
  Population Tubulin-Different-Phenotype (%): 17%
  Total Cell Count: 539
[11]
  Population Apoptotic (%): 49%
  Population Fragmented Nuclei (%): 13%
  Population Healthy Nuclei (%): 67%
  Population Hoechst High Intensity Objects (%): 9%
  Population Membrane Permeable-Phenotype (%): 3%
  Population Mitochondria Different-Phenotype (%): 74%
  Population Mitotic Cells (%): 50%
  Population Normal (%): 90%
  Population Pyknosed Nuclei (%): 19%
  Population Tubulin-Different-Phenotype (%): 70%
  Total Cell Count: 365
[12]
  Population Apoptotic (%): 36%
  Population Fragmented Nuclei (%): 7%
  Population Healthy Nuclei (%): 74%
  Population Hoechst High Intensity Objects (%): 2%
  Population Membrane Permeable-Phenotype (%): 0%
  Population Mitochondria Different-Phenotype (%): 54%
  Population Mitotic Cells (%): 63%
  Population Normal (%): 97%
  Population Pyknosed Nuclei (%): 18%
  Population Tubulin-Different-Phenotype (%): 67%
  Total Cell Count: 337
